Test system: U2OS
Assay: Multiplex assay against U2OS
Type: toxicity, cell-based
Conditions: human
Summary of the method: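 At seeding, live cells were stained with Hoechst33342, BioTracker Green Microtubule Cytoskeleton Dye, MitoTracker Red and Annexin V Alexa Fluor 680. After compound addition they were imaged on a CQ1 microscope at 37°C and 5% CO2, and CellPathfinder machine-learning gating sorted them into Hoechst high-intensity objects or normal cells, with normal cells further split into healthy, pyknosed or fragmented nuclei and pyknosed cells into mitotic or apoptotic. Tubulin, mitochondrial-mass and membrane-permeability phenotypes are given as per cents of cells with healthy nuclei.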

[1] = 12 h, 1 µM, compound concentration 1 uM, replicate 1
[2] = 12 h, 1 µM, compound concentration 1 uM, replicate 2
[3] = 12 h, 10 µM, compound concentration 10 uM, replicate 1
[4] = 12 h, 10 µM, compound concentration 10 uM, replicate 2
[5] = 24 h, 1 µM, compound concentration 1 uM, replicate 1
[6] = 24 h, 1 µM, compound concentration 1 uM, replicate 2
[7] = 24 h, 10 µM, compound concentration 10 uM, replicate 1
[8] = 24 h, 10 µM, compound concentration 10 uM, replicate 2
[9] = 48 h, 1 µM, compound concentration 1 uM, replicate 1
[10] = 48 h, 1 µM, compound concentration 1 uM, replicate 2
[11] = 48 h, 10 µM, compound concentration 10 uM, replicate 1
[12] = 48 h, 10 µM, compound concentration 10 uM, replicate 2

## O=C(NCCNCC(O)COc1ccc(O)cc1)N1CCOCC1.O=C(NCCNCC(O)COc1ccc(O)cc1)N1CCOCC1.O=C(O)/C=C/C(=O)O (configuration not stated) [XAMOTEROL FUMARATE]
[1]
  Population Apoptotic (%): 71%
  Population Fragmented Nuclei (%): 27%
  Population Healthy Nuclei (%): 66%
  Population Hoechst High Intensity Objects (%): 2%
  Population Membrane Permeable-Phenotype (%): 6%
  Population Mitochondria Different-Phenotype (%): 1%
  Population Mitotic Cells (%): 28%
  Population Normal (%): 97%
  Population Pyknosed Nuclei (%): 5%
  Population Tubulin-Different-Phenotype (%): 2%
  Total Cell Count: 265
[2]
  Population Apoptotic (%): 83%
  Population Fragmented Nuclei (%): 19%
  Population Healthy Nuclei (%): 68%
  Population Hoechst High Intensity Objects (%): 3%
  Population Membrane Permeable-Phenotype (%): 13%
  Population Mitotic Cells (%): 16%
  Population Normal (%): 96%
  Population Pyknosed Nuclei (%): 11%
  Population Tubulin-Different-Phenotype (%): 5%
  Total Cell Count: 110
[3]
  Population Apoptotic (%): 92%
  Population Fragmented Nuclei (%): 28%
  Population Healthy Nuclei (%): 60%
  Population Hoechst High Intensity Objects (%): 0%
  Population Membrane Permeable-Phenotype (%): 6%
  Population Mitochondria Different-Phenotype (%): 2%
  Population Mitotic Cells (%): 7%
  Population Normal (%): 99%
  Population Pyknosed Nuclei (%): 11%
  Population Tubulin-Different-Phenotype (%): 4%
  Total Cell Count: 239
[4]
  Population Apoptotic (%): 100%
  Population Fragmented Nuclei (%): 15%
  Population Healthy Nuclei (%): 73%
  Population Hoechst High Intensity Objects (%): 4%
  Population Membrane Permeable-Phenotype (%): 4%
  Population Mitochondria Different-Phenotype (%): 3%
  Population Mitotic Cells (%): 0%
  Population Normal (%): 95%
  Population Tubulin-Different-Phenotype (%): 7%
  Total Cell Count: 118
[5]
  Population Apoptotic (%): 85%
  Population Fragmented Nuclei (%): 24%
  Population Healthy Nuclei (%): 68%
  Population Hoechst High Intensity Objects (%): 0%
  Population Membrane Permeable-Phenotype (%): 5%
  Population Mitochondria Different-Phenotype (%): 0%
  Population Mitotic Cells (%): 15%
  Population Normal (%): 99%
  Population Pyknosed Nuclei (%): 6%
  Population Tubulin-Different-Phenotype (%): 1%
  Total Cell Count: 312
[6]
  Population Apoptotic (%): 80%
  Population Fragmented Nuclei (%): 18%
  Population Healthy Nuclei (%): 69%
  Population Hoechst High Intensity Objects (%): 1%
  Population Membrane Permeable-Phenotype (%): 10%
  Population Mitochondria Different-Phenotype (%): 4%
  Population Mitotic Cells (%): 20%
  Population Normal (%): 98%
  Population Pyknosed Nuclei (%): 11%
  Population Tubulin-Different-Phenotype (%): 5%
  Total Cell Count: 129
[7]
  Population Apoptotic (%): 89%
  Population Fragmented Nuclei (%): 22%
  Population Healthy Nuclei (%): 66%
  Population Hoechst High Intensity Objects (%): 1%
  Population Membrane Permeable-Phenotype (%): 6%
  Population Mitochondria Different-Phenotype (%): 2%
  Population Mitotic Cells (%): 10%
  Population Normal (%): 98%
  Population Pyknosed Nuclei (%): 10%
  Population Tubulin-Different-Phenotype (%): 2%
  Total Cell Count: 270
[8]
  Population Apoptotic (%): 78%
  Population Fragmented Nuclei (%): 16%
  Population Healthy Nuclei (%): 70%
  Population Mitotic Cells (%): 21%
  Population Pyknosed Nuclei (%): 12%
  Population Tubulin-Different-Phenotype (%): 6%
  Total Cell Count: 152
[9]
  Population Apoptotic (%): 90%
  Population Fragmented Nuclei (%): 18%
  Population Healthy Nuclei (%): 75%
  Population Hoechst High Intensity Objects (%): 1%
  Population Membrane Permeable-Phenotype (%): 4%
  Population Mitochondria Different-Phenotype (%): 2%
  Population Mitotic Cells (%): 9%
  Population Normal (%): 98%
  Population Pyknosed Nuclei (%): 6%
  Population Tubulin-Different-Phenotype (%): 2%
  Total Cell Count: 472
[10]
  Population Apoptotic (%): 91%
  Population Fragmented Nuclei (%): 23%
  Population Healthy Nuclei (%): 62%
  Population Hoechst High Intensity Objects (%): 2%
  Population Membrane Permeable-Phenotype (%): 6%
  Population Mitochondria Different-Phenotype (%): 3%
  Population Mitotic Cells (%): 8%
  Population Normal (%): 97%
  Population Pyknosed Nuclei (%): 13%
  Population Tubulin-Different-Phenotype (%): 4%
  Total Cell Count: 171
[11]
  Population Apoptotic (%): 89%
  Population Fragmented Nuclei (%): 18%
  Population Healthy Nuclei (%): 68%
  Population Hoechst High Intensity Objects (%): 1%
  Population Membrane Permeable-Phenotype (%): 2%
  Population Mitochondria Different-Phenotype (%): 1%
  Population Mitotic Cells (%): 10%
  Population Normal (%): 98%
  Population Pyknosed Nuclei (%): 12%
  Population Tubulin-Different-Phenotype (%): 2%
  Total Cell Count: 392
[12]
  Population Apoptotic (%): 94%
  Population Fragmented Nuclei (%): 17%
  Population Healthy Nuclei (%): 73%
  Population Hoechst High Intensity Objects (%): 2%
  Population Membrane Permeable-Phenotype (%): 4%
  Population Mitochondria Different-Phenotype (%): 4%
  Population Mitotic Cells (%): 5%
  Population Normal (%): 97%
  Population Pyknosed Nuclei (%): 9%
  Population Tubulin-Different-Phenotype (%): 6%
  Total Cell Count: 206

## COCCCN1CCC(NC(=O)c2cc(Cl)c(N)c3c2OCC3)CC1 [PRUCALOPRIDE]
[1]
  Population Apoptotic (%): 84%
  Population Fragmented Nuclei (%): 30%
  Population Healthy Nuclei (%): 63%
  Population Hoechst High Intensity Objects (%): 1%
  Population Membrane Permeable-Phenotype (%): 7%
  Population Mitochondria Different-Phenotype (%): 3%
  Population Mitotic Cells (%): 15%
  Population Normal (%): 98%
  Population Pyknosed Nuclei (%): 6%
  Population Tubulin-Different-Phenotype (%): 4%
  Total Cell Count: 207
[2]
  Population Apoptotic (%): 87%
  Population Fragmented Nuclei (%): 21%
  Population Healthy Nuclei (%): 71%
  Population Hoechst High Intensity Objects (%): 0%
  Population Membrane Permeable-Phenotype (%): 12%
  Population Mitochondria Different-Phenotype (%): 7%
  Population Mitotic Cells (%): 12%
  Population Normal (%): 99%
  Population Pyknosed Nuclei (%): 7%
  Population Tubulin-Different-Phenotype (%): 8%
  Total Cell Count: 110
[3]
  Population Apoptotic (%): 68%
  Population Fragmented Nuclei (%): 22%
  Population Healthy Nuclei (%): 63%
  Population Hoechst High Intensity Objects (%): 3%
  Population Membrane Permeable-Phenotype (%): 4%
  Population Mitochondria Different-Phenotype (%): 0%
  Population Mitotic Cells (%): 31%
  Population Normal (%): 96%
  Population Pyknosed Nuclei (%): 13%
  Population Tubulin-Different-Phenotype (%): 2%
  Total Cell Count: 238
[4]
  Population Apoptotic (%): 47%
  Population Fragmented Nuclei (%): 13%
  Population Healthy Nuclei (%): 73%
  Population Hoechst High Intensity Objects (%): 2%
  Population Membrane Permeable-Phenotype (%): 1%
  Population Mitochondria Different-Phenotype (%): 1%
  Population Mitotic Cells (%): 52%
  Population Normal (%): 97%
  Population Pyknosed Nuclei (%): 12%
  Population Tubulin-Different-Phenotype (%): 1%
  Total Cell Count: 140
[5]
  Population Apoptotic (%): 80%
  Population Fragmented Nuclei (%): 26%
  Population Healthy Nuclei (%): 65%
  Population Hoechst High Intensity Objects (%): 2%
  Population Membrane Permeable-Phenotype (%): 5%
  Population Mitochondria Different-Phenotype (%): 3%
  Population Mitotic Cells (%): 20%
  Population Normal (%): 97%
  Population Pyknosed Nuclei (%): 8%
  Population Tubulin-Different-Phenotype (%): 5%
  Total Cell Count: 247
[6]
  Population Fragmented Nuclei (%): 23%
  Population Healthy Nuclei (%): 69%
  Population Hoechst High Intensity Objects (%): 1%
  Population Membrane Permeable-Phenotype (%): 8%
  Population Mitochondria Different-Phenotype (%): 4%
  Population Normal (%): 98%
  Population Pyknosed Nuclei (%): 7%
  Population Tubulin-Different-Phenotype (%): 7%
  Total Cell Count: 132
[7]
  Population Apoptotic (%): 87%
  Population Fragmented Nuclei (%): 23%
  Population Healthy Nuclei (%): 64%
  Population Hoechst High Intensity Objects (%): 4%
  Population Membrane Permeable-Phenotype (%): 5%
  Population Mitochondria Different-Phenotype (%): 2%
  Population Mitotic Cells (%): 12%
  Population Normal (%): 95%
  Population Pyknosed Nuclei (%): 12%
  Population Tubulin-Different-Phenotype (%): 4%
  Total Cell Count: 280
[8]
  Population Apoptotic (%): 77%
  Population Fragmented Nuclei (%): 12%
  Population Healthy Nuclei (%): 76%
  Population Hoechst High Intensity Objects (%): 1%
  Population Membrane Permeable-Phenotype (%): 3%
  Population Mitotic Cells (%): 22%
  Population Normal (%): 98%
  Population Pyknosed Nuclei (%): 11%
  Population Tubulin-Different-Phenotype (%): 3%
  Total Cell Count: 161
[9]
  Population Apoptotic (%): 85%
  Population Fragmented Nuclei (%): 20%
  Population Healthy Nuclei (%): 73%
  Population Hoechst High Intensity Objects (%): 3%
  Population Membrane Permeable-Phenotype (%): 3%
  Population Mitochondria Different-Phenotype (%): 1%
  Population Mitotic Cells (%): 14%
  Population Normal (%): 96%
  Population Pyknosed Nuclei (%): 6%
  Population Tubulin-Different-Phenotype (%): 3%
  Total Cell Count: 352
[10]
  Population Apoptotic (%): 86%
  Population Healthy Nuclei (%): 67%
  Population Hoechst High Intensity Objects (%): 2%
  Population Membrane Permeable-Phenotype (%): 11%
  Population Mitochondria Different-Phenotype (%): 6%
  Population Mitotic Cells (%): 13%
  Population Normal (%): 97%
  Population Pyknosed Nuclei (%): 11%
  Population Tubulin-Different-Phenotype (%): 9%
  Total Cell Count: 199
[11]
  Population Apoptotic (%): 88%
  Population Fragmented Nuclei (%): 17%
  Population Healthy Nuclei (%): 69%
  Population Hoechst High Intensity Objects (%): 1%
  Population Membrane Permeable-Phenotype (%): 5%
  Population Mitochondria Different-Phenotype (%): 2%
  Population Mitotic Cells (%): 11%
  Population Normal (%): 98%
  Population Pyknosed Nuclei (%): 12%
  Population Tubulin-Different-Phenotype (%): 2%
  Total Cell Count: 347
[12]
  Population Apoptotic (%): 90%
  Population Fragmented Nuclei (%): 11%
  Population Healthy Nuclei (%): 79%
  Population Membrane Permeable-Phenotype (%): 3%
  Population Mitochondria Different-Phenotype (%): 3%
  Population Mitotic Cells (%): 9%
  Population Pyknosed Nuclei (%): 9%
  Population Tubulin-Different-Phenotype (%): 1%
  Total Cell Count: 245
